21 compounds from ChEMBL document CHEMBL4364257, “Discovery of novel Bcr-AblT315I inhibitors with flexible linker. Part 1: Confirmation optimization of phenyl-1H-indazol-3-amine as hinge binding moiety” (Eur J Med Chem, 2019) can be followed below.

The target of data set [1] is Proto-oncogene tyrosine-protein kinase Src (Homo sapiens, UniProt P12931). Description: Inhibition of human recombinant full length N-terminal GST tagged SRC expressed in Escherichia coli using KVEKIGEGTYGVVYK-amide as substrate measured after 60 mins in presence of ATP by ADP-Glo kinase assay. Put shortly: (§1)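 ADP-Glo luminescence format: kinase with substrate/ATP mix and inhibitor in 40 mM Tris pH 7.4, 10 mM MgCl2, 0.1 mg/mL BSA, 1 mM DTT, 60 min at 30 °C. ADP-Glo reagent 40 min at room temperature to stop and deplete ATP, then detection reagent 30 min; luminescence read.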

Data set [2] concerns the target Bcr/Abl fusion protein (Homo sapiens, UniProt P00519). Description: Inhibition of wild type BCR/ABL (unknown origin) measured after 60 mins in presence of ATP by ADP-Glo kinase assay. It is filed as protein assay.
For data set [3], the target named is Bcr/Abl fusion protein (Homo sapiens, UniProt P00519, T315I). As to the kind of experiment: Inhibition of BCR/ABL T315I mutant (unknown origin) measured after 60 mins in presence of ATP by ADP-Glo kinase assay. The class given is protein assay.
The subject of another data set is K562. Description: Antiproliferative activity against human BCR/ABL positive K562 cells assessed as growth inhibition measured after 48 hrs by MTT assay. It is filed as functional, cell-based. The conditions noted are these: K562, 48 h. Put shortly: (§2)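 K562 and K562R (T315I) cells grown in RPMI 1640 + 10% FBS; 2500 cells/well seeded, 12 h at 37 °C, 5% CO2, then compounds at indicated final concentrations for 48 h. MTT 0.5 mg/mL final, 4 h at 37 °C; supernatant removed, DMSO added, absorbance at 490 nm. IC50 calculated from inhibition ratios.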

The target in data set [4] is Tyrosine-protein kinase HCK (Homo sapiens, UniProt P08631). As to the kind of experiment: Inhibition of human recombinant N-terminal GST tagged HCK (230 to 497 residues) expressed in baculovirus infected Sf9 cells using poly (Glu,Tyr) 4:1 as substrate measured after 60 mins in presence of ATP by ADP-Glo kinase assay. Summed up:
as §1

Data set [5] addresses Mitogen-activated protein kinase 14 (Homo sapiens, UniProt Q16539). Description: Inhibition of human recombinant full length N-terminal GST tagged p38alpha expressed in baculovirus infected Sf9 cells using p38 peptide as substrate measured after 60 mins in presence of ATP by ADP-Glo kinase assay. Put shortly:
as §1
In general terms: ADP-Glo first removes unused ATP, then detects ADP through luciferase.

The next data set concerns K-562R. Description: Antiproliferative activity against human K562R cells expressing BCR/ABL T315I mutant assessed as growth inhibition measured after 48 hrs by MTT assay. It is filed as functional, cell-based. Put shortly: as §2
The next data set deals with HEK293. As to the kind of experiment: Cytotoxicity against human HEK293 cells upto 150 uM measured after 48 hrs by MTT assay. The class given is cell-based. Particulars: hek293, 48 h. Put shortly: (§3)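 Normal human cells (EA.hy926, Hek293) kept in DMEM + 10% FBS; 2500 cells/well, 12 h preincubation at 37 °C, 5% CO2; compound added at indicated final concentrations for 48 h. MTT at 0.5 mg/mL final for 4 h, formazan dissolved in DMSO, absorbance read at 490 nm.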
In general terms: Tetrazolium assays rely on reduction of a dye to a coloured formazan, in cell work by metabolically active cells.

The next data set concerns EA.hy 926. Description: Cytotoxicity against human EAhy926 cells upto 150 uM measured after 48 hrs by MTT assay. It is filed as cell-based. The conditions noted are these: ea.hy 926, 48 h. Put shortly: as §3
Data set [6] has as its target Bcr/Abl fusion protein (Homo sapiens) (UniProt P00519+P11274). As to the kind of experiment: Inhibition of BCR/ABL phosphorylation in human K562 cells measured after 4 hrs by Western blot analysis. It is filed as cell-based. Put shortly:
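K562 cells exposed to DMSO vehicle or drug for 4 h, lysed in SDS sample buffer, BCA-normalized; equal protein run on SDS-PAGE, transferred to PVDF, blocked in 5% milk/TBS-0.1% Tween-20. Probed overnight at 4 °C for Bcr-Abl, p-Bcr-Abl, actin; HRP secondaries 2 h at room temperature; ECL detection.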
A general note: Immunoblotting shows a protein as a band on a membrane.

The structures appear in SMILES notation.

In general, IC50 refers to the midpoint of a concentration-inhibition curve.

Proto-oncogene tyrosine-protein kinase Src, sequence (P12931 2-536 limits assumed): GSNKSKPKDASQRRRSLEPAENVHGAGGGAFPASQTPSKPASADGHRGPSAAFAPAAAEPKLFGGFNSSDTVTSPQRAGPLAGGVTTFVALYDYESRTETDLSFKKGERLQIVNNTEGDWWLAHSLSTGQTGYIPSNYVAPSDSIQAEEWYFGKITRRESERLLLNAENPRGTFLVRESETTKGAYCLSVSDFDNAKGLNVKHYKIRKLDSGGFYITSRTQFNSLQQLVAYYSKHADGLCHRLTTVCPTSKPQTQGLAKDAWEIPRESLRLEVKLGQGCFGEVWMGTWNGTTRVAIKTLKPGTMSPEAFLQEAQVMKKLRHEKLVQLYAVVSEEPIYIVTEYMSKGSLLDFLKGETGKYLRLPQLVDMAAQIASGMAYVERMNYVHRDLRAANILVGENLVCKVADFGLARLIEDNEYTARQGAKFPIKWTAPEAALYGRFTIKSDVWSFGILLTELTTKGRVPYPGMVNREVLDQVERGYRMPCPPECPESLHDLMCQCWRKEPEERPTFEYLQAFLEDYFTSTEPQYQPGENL
Mitogen-activated protein kinase 14, sequence (Q16539 whole entry): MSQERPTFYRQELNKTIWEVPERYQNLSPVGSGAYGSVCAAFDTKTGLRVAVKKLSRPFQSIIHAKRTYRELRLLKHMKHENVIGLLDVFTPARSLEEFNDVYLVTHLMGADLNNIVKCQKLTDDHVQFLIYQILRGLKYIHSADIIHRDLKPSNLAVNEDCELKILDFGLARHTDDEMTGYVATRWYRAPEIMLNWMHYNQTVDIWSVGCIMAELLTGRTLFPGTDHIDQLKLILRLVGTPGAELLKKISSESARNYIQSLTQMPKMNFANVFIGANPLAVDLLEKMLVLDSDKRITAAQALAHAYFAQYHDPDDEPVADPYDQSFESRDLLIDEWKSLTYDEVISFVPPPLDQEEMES
Tyrosine-protein kinase HCK, sequence (P08631 whole entry, the tested form may be a part): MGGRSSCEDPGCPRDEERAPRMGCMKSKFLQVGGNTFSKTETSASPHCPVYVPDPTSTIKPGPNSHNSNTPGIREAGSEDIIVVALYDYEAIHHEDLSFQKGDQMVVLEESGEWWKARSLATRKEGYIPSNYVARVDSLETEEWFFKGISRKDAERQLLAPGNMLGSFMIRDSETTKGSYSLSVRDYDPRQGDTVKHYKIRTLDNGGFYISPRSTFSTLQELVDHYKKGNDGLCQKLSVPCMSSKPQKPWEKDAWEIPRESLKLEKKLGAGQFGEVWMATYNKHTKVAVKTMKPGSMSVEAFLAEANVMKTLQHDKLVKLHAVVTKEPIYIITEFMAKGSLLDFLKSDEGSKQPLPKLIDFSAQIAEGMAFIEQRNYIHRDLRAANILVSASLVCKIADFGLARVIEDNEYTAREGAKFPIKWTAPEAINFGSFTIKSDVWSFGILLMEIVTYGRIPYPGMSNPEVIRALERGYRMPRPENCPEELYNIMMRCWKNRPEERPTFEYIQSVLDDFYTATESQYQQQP

`Nc1n[nH]c2cc(-c3ccc(C(=O)NCCNC(=O)c4ccc(Cl)c(C(F)(F)F)c4)cc3)ccc12`: the IC50 in [1] was 15.1 µM; on Bcr/Abl fusion protein [2], 0.043 µM; on Bcr/Abl fusion protein [3], 0.17 µM; in the data set on K562 it was 1.65 µM; in [4], above 100 µM; in [5], 34.5 µM. In the data set with K-562R, the IC50 was determined as 5.42 µM. In addition, the Activity entry with HEK293 and in the data set with EA.hy 926 was “Non-Toxic” in each case. Also, in data set [6], the inhibition result is “Dose-dependent effect”.
As to `Nc1n[nH]c2cc(-c3ccc(C(=O)NCCNC(=O)c4ccc(Br)cc4)cc3)ccc12`, the 50% inhibitory concentration (IC50) on Bcr/Abl fusion protein [2] worked out at 2.16 µM; on Bcr/Abl fusion protein [3], 2.68 µM; in the data set with K562 it was 14 µM.
For `Nc1n[nH]c2cccc(-c3ccc(C(=O)N4CCN(C(=O)c5ccc(Cl)c(C(F)(F)F)c5)CC4)cc3)c12` the same measures were 10.7 µM, 2.08 µM and 4.9 µM.
Regarding `Cc1ccc(NC(=O)c2ccc(CN3CCN(C)CC3)cc2)cc1Nc1nccc(-c2cccnc2)n1` [IMATINIB], the values for the half-maximal inhibitory concentration (IC50) with K562 and in the data set on K-562R were 4.26 µM and 90 µM, respectively.
With `Nc1n[nH]c2cc(-c3ccc(C(=O)NCCNC(=O)c4ccc(F)cc4)cc3)ccc12`, the IC50 at Bcr/Abl fusion protein [2] is 2.45 µM; on Bcr/Abl fusion protein [3], 61.2 µM; in the data set with K562, 13.4 µM.
For `Cc1ccc(C(=O)NCCNC(=O)c2ccc(-c3ccc4c(N)n[nH]c4c3)cc2)cc1` the same measures were 0.38 µM, 4.3 µM and 1.45 µM.
For `CN(C)c1ccc(C(=O)NCCNC(=O)c2ccc(-c3cccc4[nH]nc(N)c34)cc2)cc1` the same measures were 5.75 µM, 76.8 µM and above 150 µM.
The matching figures for `Nc1n[nH]c2cccc(-c3ccc(C(=O)NCCNC(=O)c4ccc(F)cc4)cc3)c12`: 1.35 µM, 38.5 µM and 9.49 µM.
Turning to `Nc1n[nH]c2cc(-c3ccc(C(=O)N4CCN(C(=O)c5ccc(Br)cc5)CC4)cc3)ccc12`, the IC50 was 6.28 µM on Bcr/Abl fusion protein [2], 31.9 µM at Bcr/Abl fusion protein [3] and 11.3 µM with K562.
With `Nc1n[nH]c2cccc(-c3ccc(C(=O)NCCNC(=O)c4ccc(Br)cc4)cc3)c12`, the IC50 at Bcr/Abl fusion protein [2] is 31.6 µM; on Bcr/Abl fusion protein [3] it was 94.8 µM; in the data set on K562, above 150 µM.
For `Nc1n[nH]c2cc(-c3ccc(C(=O)N4CCN(C(=O)c5ccc(F)cc5)CC4)cc3)ccc12` the same measures were 2.34 µM, 8.6 µM and 39.1 µM.
Consider `CN(C)c1ccc(C(=O)N2CCN(C(=O)c3ccc(-c4ccc5c(N)n[nH]c5c4)cc3)CC2)cc1`, for which the values for the concentration for half-maximal inhibition (IC50) on Bcr/Abl fusion protein [2], at Bcr/Abl fusion protein [3] and in the data set with K562 were 2.54 µM, 6.23 µM and 61.2 µM, respectively.
With `Cc1ccc(C(=O)N2CCN(C(=O)c3ccc(-c4cccc5[nH]nc(N)c45)cc3)CC2)cc1`, the IC50 at Bcr/Abl fusion protein [2] is 5.85 µM; at Bcr/Abl fusion protein [3], 179 µM; in the data set with K562, above 150 µM.
`CN(C)c1ccc(C(=O)N2CCN(C(=O)c3ccc(-c4cccc5[nH]nc(N)c45)cc3)CC2)cc1`: the IC50 at Bcr/Abl fusion protein [2] was 4.28 µM; on Bcr/Abl fusion protein [3], 86.1 µM; in the data set with K562, above 150 µM.
As to `Cc1ccc(C(=O)NCCNC(=O)c2ccc(-c3cccc4[nH]nc(N)c34)cc2)cc1`, the IC50 with K562 is 5.93 µM.
`Nc1n[nH]c2cccc(-c3ccc(C(=O)N4CCN(C(=O)c5ccc(F)cc5)CC4)cc3)c12`: the IC50 was 17.6 µM at Bcr/Abl fusion protein [2], 20.9 µM at Bcr/Abl fusion protein [3] and 102 µM in the data set on K562.
Regarding `CN(C)c1ccc(C(=O)NCCNC(=O)c2ccc(-c3ccc4c(N)n[nH]c4c3)cc2)cc1`, the values for the IC50 at Bcr/Abl fusion protein [2], at Bcr/Abl fusion protein [3] and with K562 were 3.45 µM, 0.29 µM and 7.52 µM, respectively.
In the case of `Nc1n[nH]c2cccc(-c3ccc(C(=O)N4CCN(C(=O)c5ccc(Br)cc5)CC4)cc3)c12`, the IC50 on Bcr/Abl fusion protein [2] is 7.12 µM; at Bcr/Abl fusion protein [3] it was 1.5 µM; in the data set on K562, 9.25 µM.
For `Nc1n[nH]c2cc(-c3ccc(C(=O)N4CCN(C(=O)c5ccc(Cl)c(C(F)(F)F)c5)CC4)cc3)ccc12` the same measures were 1.99 µM, 5.33 µM and 4.84 µM.
Take `Cc1ccc(C(=O)N2CCN(C(=O)c3ccc(-c4ccc5c(N)n[nH]c5c4)cc3)CC2)cc1`: the half-maximal inhibitory concentration (IC50) at Bcr/Abl fusion protein [2] came out at 32.2 µM; on Bcr/Abl fusion protein [3] it was 3.72 µM; in the data set on K562 it was 59.3 µM.
The matching figures for `Nc1n[nH]c2cccc(-c3ccc(C(=O)NCCNC(=O)c4ccc(Cl)c(C(F)(F)F)c4)cc3)c12`: 0.11 µM, 20 µM and 17.1 µM.
